Activity calls are given as the source filed them. No cut-off for these calls is given here.
Tests used:
[1] = biological target: Glutamate NMDA receptor; Grin1/Grin2a (Rattus norvegicus, UniProt P35439+Q00959); assay: Antagonist activity at rat recombinant NR1-NR2A receptor expressed in Xenopus oocytes at holding potential of -40mV by two-electrode voltage-clamp electrophysiology; assay type: functional, cell-based, Oocyte; conditions: read-out: IC50
Summary of the method: (§1)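 Oocytes expressing rat NR1-1a with NR2A, NR2B, NR2C or NR2D, clamped at −40 mV in Ba2+/HEPES recording solution pH 7.4, 23°C. Current evoked by 100 μM glutamate plus 30 μM glycine. Final DMSO 0.05-0.5%, 5-7 inhibitor concentrations, ≥4 oocytes each. IC50 from Hill fit of normalized mean composite data. […] Some NR2A oocytes given BAPTA-AM or K-BAPTA.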

[2] = biological target: Glutamate NMDA receptor; Grin1/Grin2c (Rattus norvegicus, UniProt P35439+Q00961); assay: Antagonist activity at rat recombinant NR1-NR2C receptor expressed in Xenopus oocytes at holding potential of -40mV by two-electrode voltage-clamp electrophysiology; assay type: functional, cell-based, Oocyte; summary of the method: as §1
[3] = biological target: Glutamate NMDA receptor; Grin1/Grin2b (Rattus norvegicus, UniProt P35439+Q00960); assay: Antagonist activity at rat recombinant NR1-NR2B receptor expressed in Xenopus oocytes at holding potential of -40mV by two-electrode voltage-clamp electrophysiology; assay type: functional, cell-based, Oocyte; conditions: read-out: IC50; summary of the method: as §1
[4] = biological target: Ionotropic glutamate receptor NMDA 1/2D (Rattus norvegicus, UniProt P35439+Q62645); assay: Antagonist activity at rat recombinant NR1-NR2D receptor expressed in Xenopus oocytes at holding potential of -40mV by two-electrode voltage-clamp electrophysiology; assay type: functional, cell-based, Oocyte
Summary of the method: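 Oocytes expressing rat NR1-1a with NR2A, NR2B, NR2C or NR2D, clamped at −40 mV in Ba2+/HEPES recording solution pH 7.4, 23°C. Current evoked by 100 μM glutamate plus 30 μM glycine. Final DMSO 0.05-0.5%, 5-7 inhibitor concentrations, ≥4 oocytes each. IC50 from Hill fit of normalized mean composite data. Some NR2A oocytes given BAPTA-AM or K-BAPTA.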

Glutamate receptor 1 = Glutamate receptor 1 (Rattus norvegicus, UniProt P19490); assay: Antagonist activity at rat recombinant GLuR1 expressed in Xenopus oocytes assessed as inhibition of glutamate-induced current by two-electrode voltage-clamp electrophysiology; assay type: functional, cell-based, Oocyte
Summary of the method: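 Two-electrode voltage clamp at −40 mV on Xenopus oocytes expressing rat GluR1, perfused with 90 NaCl, 1.0 KCl, 0.5 BaCl2, 0.005 EDTA, 10 HEPES (mM), pH 7.4, 23°C; activated by 100 μM glutamate. From 20 mM DMSO stocks, 5-7 concentrations, ≥4 oocytes each. Hill fit to mean composite curves normalized to control, minimum usually fixed at 0. Response >75% at 100 μM reported as >300 μM.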

[5] = biological target: Glutamate receptor ionotropic, kainate 2 (Rattus norvegicus, UniProt P42260); assay: Antagonist activity at rat recombinant GLuR6 expressed in Xenopus oocytes assessed as inhibition of glutamate-induced current by two-electrode voltage-clamp electrophysiology; assay type: functional, cell-based; conditions: oocyte
Summary of the method: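 Rat GluR6 expressed in Xenopus oocytes, pretreated with 10 μM concanavalin A for 10 min, then activated by 100 μM glutamate. Cells were held at −40 mV in 90 mM NaCl, 1.0 KCl, 0.5 BaCl2, 0.005 EDTA and 10 HEPES, pH 7.4, at 23°C. Compounds were diluted from 20 mM DMSO stocks, final DMSO 0.05-0.5%. Concentration-effect curves were recorded.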

Rattus norvegicus [6] = organism: Rattus norvegicus; assay: Selectivity ratio of IC50 for rat recombinant NR1-NR2A receptor to IC50 for rat recombinant NR1-NR2D receptor
Summary of the method: (§2)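 Ratio of fitted IC50 values, either NR2A/NR2D or GluR1/NR2D, from two-electrode voltage-clamp Hill fits in oocytes. Where noted, calculated from IC50 values rounded to the nearest μM.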

Rattus norvegicus [7] = organism: Rattus norvegicus; assay: Selectivity ratio of IC50 for rat recombinant GLuR1 to IC50 for rat recombinant NR1-NR2D receptor; summary of the method: as §2
[8] = biological target: T1, Ionotropic glutamate receptor NMDA 1/2D (Rattus norvegicus) (UniProt P35439+Q62645); assay: Antagonist activity at rat recombinant NR1-NR2D receptor expressed in Xenopus oocytes at 30 uM at holding potential of -40mV by two-electrode voltage-clamp electrophysiology in presence of up to 1000/300 uM of glutamate/glycine; assay type: functional, cell-based; conditions: Oocyte
Summary of the method: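 NR1/NR2D oocytes held at −40 mV. Inhibition by 30 μM compound was compared with glutamate/glycine at 100/30 μM and raised to 1000/300 μM, to test whether higher agonist surmounts block. n=4.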

[9] = biological target: T1, Ionotropic glutamate receptor NMDA 1/2D (Rattus norvegicus); assay: Antagonist activity at rat recombinant NR1-NR2D receptor expressed in Xenopus oocytes at 10 uM at holding potential of -40mV by two-electrode voltage-clamp electrophysiology; assay type: functional, cell-based; conditions: Oocyte
[10] = biological target: T1, Ionotropic glutamate receptor NMDA 1/2D (Rattus norvegicus); assay: Antagonist activity at rat recombinant NR1-NR2D receptor expressed in Xenopus oocytes at 10 uM at holding potential of +40mV by two-electrode voltage-clamp electrophysiology; assay type: functional, cell-based; conditions: Oocyte

Glutamate receptor 1, sequence (P19490 whole entry, the tested form may be a part): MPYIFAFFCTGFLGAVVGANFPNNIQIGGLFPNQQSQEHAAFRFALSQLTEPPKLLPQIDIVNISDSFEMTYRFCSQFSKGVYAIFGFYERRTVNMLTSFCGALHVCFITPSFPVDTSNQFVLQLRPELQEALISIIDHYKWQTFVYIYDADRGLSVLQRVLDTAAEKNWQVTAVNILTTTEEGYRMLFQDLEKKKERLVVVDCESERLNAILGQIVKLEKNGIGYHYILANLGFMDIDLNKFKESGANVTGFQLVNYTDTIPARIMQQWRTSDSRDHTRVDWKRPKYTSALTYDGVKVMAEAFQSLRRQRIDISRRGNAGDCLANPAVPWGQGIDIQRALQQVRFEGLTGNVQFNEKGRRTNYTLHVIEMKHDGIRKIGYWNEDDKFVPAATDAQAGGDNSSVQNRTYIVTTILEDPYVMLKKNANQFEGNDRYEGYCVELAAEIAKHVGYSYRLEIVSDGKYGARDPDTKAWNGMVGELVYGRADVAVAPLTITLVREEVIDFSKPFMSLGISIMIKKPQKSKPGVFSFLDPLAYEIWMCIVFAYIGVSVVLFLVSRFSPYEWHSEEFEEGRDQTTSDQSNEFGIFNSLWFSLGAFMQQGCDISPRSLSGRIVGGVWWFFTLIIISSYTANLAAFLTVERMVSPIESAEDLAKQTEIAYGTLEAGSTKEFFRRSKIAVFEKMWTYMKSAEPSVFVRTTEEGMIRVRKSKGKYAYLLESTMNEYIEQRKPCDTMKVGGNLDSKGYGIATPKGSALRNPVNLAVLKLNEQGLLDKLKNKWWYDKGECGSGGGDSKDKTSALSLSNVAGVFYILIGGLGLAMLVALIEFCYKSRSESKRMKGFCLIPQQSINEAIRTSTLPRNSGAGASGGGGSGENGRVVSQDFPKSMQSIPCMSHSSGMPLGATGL
Glutamate receptor ionotropic, kainate 2, sequence (P42260 whole entry): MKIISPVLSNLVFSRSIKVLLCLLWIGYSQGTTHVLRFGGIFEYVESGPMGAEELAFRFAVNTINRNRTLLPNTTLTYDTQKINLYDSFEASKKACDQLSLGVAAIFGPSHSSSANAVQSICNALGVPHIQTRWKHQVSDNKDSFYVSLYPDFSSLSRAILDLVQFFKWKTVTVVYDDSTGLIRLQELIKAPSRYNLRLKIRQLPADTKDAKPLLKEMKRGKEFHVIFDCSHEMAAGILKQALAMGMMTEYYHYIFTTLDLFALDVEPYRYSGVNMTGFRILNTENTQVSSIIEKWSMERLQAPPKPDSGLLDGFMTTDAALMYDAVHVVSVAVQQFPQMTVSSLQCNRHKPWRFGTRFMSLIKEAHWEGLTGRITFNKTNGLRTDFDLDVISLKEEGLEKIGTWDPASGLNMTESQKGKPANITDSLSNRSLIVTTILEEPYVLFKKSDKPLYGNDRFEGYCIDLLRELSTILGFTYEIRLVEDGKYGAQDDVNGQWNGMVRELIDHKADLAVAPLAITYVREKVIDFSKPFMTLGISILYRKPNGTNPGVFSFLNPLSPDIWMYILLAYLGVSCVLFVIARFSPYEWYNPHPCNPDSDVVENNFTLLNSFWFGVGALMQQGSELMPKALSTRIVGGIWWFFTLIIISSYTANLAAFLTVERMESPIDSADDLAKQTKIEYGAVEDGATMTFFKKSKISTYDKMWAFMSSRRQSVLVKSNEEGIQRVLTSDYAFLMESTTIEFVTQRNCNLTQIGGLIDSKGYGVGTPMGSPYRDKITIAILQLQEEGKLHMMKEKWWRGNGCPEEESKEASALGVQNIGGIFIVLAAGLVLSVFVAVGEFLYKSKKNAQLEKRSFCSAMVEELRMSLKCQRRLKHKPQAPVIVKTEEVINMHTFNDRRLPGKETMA
Glutamate NMDA receptor; Grin1/Grin2c, sequence (Q00961 whole entry, other chains not shown): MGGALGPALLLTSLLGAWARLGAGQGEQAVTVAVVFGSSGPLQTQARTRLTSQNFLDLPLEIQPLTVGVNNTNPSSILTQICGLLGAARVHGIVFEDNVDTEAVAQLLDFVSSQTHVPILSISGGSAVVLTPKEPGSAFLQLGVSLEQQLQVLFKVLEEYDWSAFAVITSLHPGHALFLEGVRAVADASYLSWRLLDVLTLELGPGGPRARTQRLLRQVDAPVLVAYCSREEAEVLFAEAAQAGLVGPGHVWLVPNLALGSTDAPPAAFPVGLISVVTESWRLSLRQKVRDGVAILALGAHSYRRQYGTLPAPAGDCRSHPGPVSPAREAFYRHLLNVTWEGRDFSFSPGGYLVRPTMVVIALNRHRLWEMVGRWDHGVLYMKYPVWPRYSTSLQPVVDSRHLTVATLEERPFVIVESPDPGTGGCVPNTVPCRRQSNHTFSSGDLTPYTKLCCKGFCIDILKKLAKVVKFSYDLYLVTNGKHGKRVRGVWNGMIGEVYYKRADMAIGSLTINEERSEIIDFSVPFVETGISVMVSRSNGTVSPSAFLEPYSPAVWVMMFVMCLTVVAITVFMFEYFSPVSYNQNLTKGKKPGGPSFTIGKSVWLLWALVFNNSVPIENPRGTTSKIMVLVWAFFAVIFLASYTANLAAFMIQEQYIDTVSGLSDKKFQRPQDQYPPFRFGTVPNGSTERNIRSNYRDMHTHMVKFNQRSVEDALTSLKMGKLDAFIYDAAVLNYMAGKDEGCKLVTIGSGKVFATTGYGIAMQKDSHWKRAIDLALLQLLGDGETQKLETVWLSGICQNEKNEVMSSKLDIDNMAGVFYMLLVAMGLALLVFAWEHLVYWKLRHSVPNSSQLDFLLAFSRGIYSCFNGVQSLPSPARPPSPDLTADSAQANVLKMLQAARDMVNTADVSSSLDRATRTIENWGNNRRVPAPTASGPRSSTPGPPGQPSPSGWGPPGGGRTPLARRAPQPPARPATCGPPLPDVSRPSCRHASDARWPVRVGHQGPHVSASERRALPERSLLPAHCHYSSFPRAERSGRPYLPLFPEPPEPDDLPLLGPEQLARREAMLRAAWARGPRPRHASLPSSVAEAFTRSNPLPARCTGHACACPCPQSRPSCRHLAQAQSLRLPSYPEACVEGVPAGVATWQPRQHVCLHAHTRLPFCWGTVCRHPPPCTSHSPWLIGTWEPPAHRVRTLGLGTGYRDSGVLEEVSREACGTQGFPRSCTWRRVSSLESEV
Glutamate NMDA receptor; Grin1/Grin2b, sequence (Q00960 whole entry, other chains not shown): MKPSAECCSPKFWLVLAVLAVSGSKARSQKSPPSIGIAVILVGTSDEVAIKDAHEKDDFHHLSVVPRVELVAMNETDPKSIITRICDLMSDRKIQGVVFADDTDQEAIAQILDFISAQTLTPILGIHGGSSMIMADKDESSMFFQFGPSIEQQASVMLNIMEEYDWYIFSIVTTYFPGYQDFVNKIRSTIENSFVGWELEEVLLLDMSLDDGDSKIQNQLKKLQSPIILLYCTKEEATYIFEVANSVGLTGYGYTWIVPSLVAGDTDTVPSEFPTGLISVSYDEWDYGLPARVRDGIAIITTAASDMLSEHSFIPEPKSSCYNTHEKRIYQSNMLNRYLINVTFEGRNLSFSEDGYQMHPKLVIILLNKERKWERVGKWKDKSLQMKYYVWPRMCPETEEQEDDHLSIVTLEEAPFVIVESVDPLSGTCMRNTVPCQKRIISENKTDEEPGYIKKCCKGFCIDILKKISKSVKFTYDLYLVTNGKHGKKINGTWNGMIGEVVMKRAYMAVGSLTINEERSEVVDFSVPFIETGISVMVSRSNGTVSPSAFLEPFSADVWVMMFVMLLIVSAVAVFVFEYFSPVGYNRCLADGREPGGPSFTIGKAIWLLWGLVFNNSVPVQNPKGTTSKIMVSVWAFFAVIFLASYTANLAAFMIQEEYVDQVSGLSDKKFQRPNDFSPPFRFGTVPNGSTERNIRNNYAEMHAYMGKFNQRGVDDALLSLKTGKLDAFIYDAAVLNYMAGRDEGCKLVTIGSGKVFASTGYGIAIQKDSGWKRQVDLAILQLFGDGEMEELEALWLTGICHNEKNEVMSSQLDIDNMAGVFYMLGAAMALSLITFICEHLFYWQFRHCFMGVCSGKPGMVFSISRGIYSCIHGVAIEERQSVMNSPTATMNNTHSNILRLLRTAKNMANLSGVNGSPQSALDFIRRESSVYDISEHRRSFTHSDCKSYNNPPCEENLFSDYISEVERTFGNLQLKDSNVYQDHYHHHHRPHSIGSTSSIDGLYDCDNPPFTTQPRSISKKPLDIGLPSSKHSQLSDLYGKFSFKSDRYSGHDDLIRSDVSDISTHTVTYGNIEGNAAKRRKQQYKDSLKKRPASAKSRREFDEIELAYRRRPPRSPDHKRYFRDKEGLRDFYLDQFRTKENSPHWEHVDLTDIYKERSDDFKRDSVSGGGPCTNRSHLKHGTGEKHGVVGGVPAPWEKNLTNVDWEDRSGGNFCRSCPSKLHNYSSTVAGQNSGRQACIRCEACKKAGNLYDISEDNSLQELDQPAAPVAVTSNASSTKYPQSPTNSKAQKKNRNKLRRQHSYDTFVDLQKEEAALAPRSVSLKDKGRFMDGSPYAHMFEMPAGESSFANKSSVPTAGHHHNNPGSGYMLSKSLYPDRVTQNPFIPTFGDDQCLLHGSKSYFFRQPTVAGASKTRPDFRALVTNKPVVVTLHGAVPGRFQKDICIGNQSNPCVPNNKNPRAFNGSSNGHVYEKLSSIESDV

IC50 [3] [µM]	Activity [8]	Activity [9]	Activity [10]	Structure (SMILES)	IC50 [1] [µM]	IC50 [2] [µM]	IC50 [4] [µM]	IC50 (Glutamate receptor 1) [µM]	IC50 [5]	Ratio IC50 (Rattus norvegicus [6])	Ratio IC50 (Rattus norvegicus [7])
93				O=C(O)c1ccc(-n2c(/C=C/c3ccc([N+](=O)[O-])cc3)nc3ccccc3c2=O)cc1	64	15	15	> 300	Not Active		
30	Active	Active	Active	O=C(O)c1ccc(-n2c(/C=C/c3cccc([N+](=O)[O-])c3)nc3ccccc3c2=O)cc1	21	12	9	32	Not Active		
				COc1ccc(-n2c(/C=C/c3ccccc3[N+](=O)[O-])nc3ccccc3c2=O)cc1	> 300	143	125	223	Not Active		
20				O=C(O)c1cccc(-n2c(/C=C/c3ccccc3[N+](=O)[O-])nc3ccccc3c2=O)c1	17	8	7	5	Not Active		
				COc1cccc(-n2c(/C=C/c3ccccc3[N+](=O)[O-])nc3ccccc3c2=O)c1	> 300	> 300	> 300	> 300	Not Active		1
				COc1ccccc1-n1c(/C=C/c2cccc([N+](=O)[O-])c2)nc2ccccc2c1=O	> 300	> 300	> 300	> 300	Not Active		1
17				O=C(O)c1ccc(-n2c(/C=C/c3ccccc3[N+](=O)[O-])nc3ccccc3c2=O)cc1	11	8			Not Active		
235				O=C(O)c1ccccc1-n1c(/C=C/c2cccc([N+](=O)[O-])c2)nc2ccccc2c1=O	> 300	258	148	> 300	Not Active		
25				Cc1ccc2nc(/C=C/c3ccccc3)n(-c3ccc(C(=O)O)cc3)c(=O)c2c1	39	22	26	21		2	1
243				O=C(O)c1ccc(-n2c(/C=C/c3cccc([N+](=O)[O-])c3)nc3c(Cl)cccc3c2=O)cc1	56	12	9	87		6	10
				COc1cccc(-n2c(/C=C/c3ccc([N+](=O)[O-])cc3)nc3ccccc3c2=O)c1	> 300	> 300	> 300	> 300	Not Active		1
177				O=C(O)c1cccc(-n2c(/C=C/c3ccc([N+](=O)[O-])cc3)nc3ccccc3c2=O)c1	135	33	27	> 300	Not Active		
> 300				COc1ccc2nc(/C=C/c3cccc([N+](=O)[O-])c3)n(-c3cccc(C(=O)O)c3)c(=O)c2c1	208	24	13	289		16	22
69				O=C(O)c1cccc(-n2c(/C=C/c3cccc([N+](=O)[O-])c3)nc3ccccc3c2=O)c1	100	19	15	32	Not Active		
109				COc1cccc(/C=C/c2nc3ccc(OC)cc3c(=O)n2-c2ccc(C(=O)O)cc2)c1	73	18	9	220		8	24
18				CCCc1ccc2nc(/C=C/c3cccc([N+](=O)[O-])c3)n(-c3ccc(C(=O)O)cc3)c(=O)c2c1	28	3	4	50		7	13

Structure (SMILES)	IC50 [3] [µM]	Activity [8]	Activity [9]	Activity [10]	IC50 [1] [µM]	IC50 [2] [µM]	IC50 [4] [µM]	IC50 (Glutamate receptor 1) [µM]	IC50 [5]	Ratio IC50 (Rattus norvegicus [6])	Ratio IC50 (Rattus norvegicus [7])
COc1ccccc1-n1c(/C=C/c2ccccc2[N+](=O)[O-])nc2ccccc2c1=O	7				4	4	5	14	Not Active		
COc1cccc(-n2c(/C=C/c3cccc([N+](=O)[O-])c3)nc3ccccc3c2=O)c1	262				> 300	205	186	> 300	Not Active	2	2
COc1ccc(-n2c(/C=C/c3cccc([N+](=O)[O-])c3)nc3ccccc3c2=O)cc1	> 300				> 300	152	168	178	Not Active		
COc1ccccc1-n1c(/C=C/c2ccc([N+](=O)[O-])cc2)nc2ccccc2c1=O	> 300				> 300	> 300	290	> 300	Not Active	> 1	1
COc1ccc(-n2c(/C=C/c3ccc([N+](=O)[O-])cc3)nc3ccccc3c2=O)cc1	98				> 300	181	221	> 300	Not Active		
O=c1c2cc(I)ccc2nc(/C=C/c2cccnc2)n1-c1ccc([N+](=O)[O-])cc1	> 300				> 300	204	218	> 300		1	1
O=C(O)c1ccccc1-n1c(/C=C/c2ccc([N+](=O)[O-])cc2)nc2ccccc2c1=O	197				> 300	> 300	278	> 300	Not Active		
Cc1ccccc1-n1c(/C=C/c2cccnc2)nc2ccc(I)cc2c1=O	156				> 300	70	25	83		> 12	3
O=c1c2cc(I)ccc2nc(/C=C/c2cccnc2)n1-c1ccccc1[N+](=O)[O-]	105				206	19	5	> 300		41	60
O=c1c2ccccc2nc(/C=C/c2cccnc2)n1-c1ccccc1	51				40	140	35	74		1	2

— ChEMBL document CHEMBL1212913, “Quinazolin-4-one derivatives: A novel class of noncompetitive NR2C/D subunit-selective N-methyl-D-aspartate receptor antagonists” (J Med Chem, 2010)
